This note sets out measurements from ChEMBL document CHEMBL1641579, “Synthesis and biological evaluation of 7-substituted-1-(3-bromophenylamino)isoquinoline-4-carbonitriles as inhibitors of myosin light chain kinase and epidermal growth factor receptor” (Bioorg Med Chem, 2011).

Calls of active or inactive are those of the source. The calls are words filed in the database; no cut-off is given here.

One test concerns LCLC-97TM1. In words: Growth inhibition of human LCLC97TM1 cells assessed as ATP level after 96 hrs by CellTiter-Glo assay. As to conditions: LCLC-97TM1, 96 h. The test is classed as functional. Summed up:
(§1)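 NSCLC lines maintained as in earlier work and authenticated by mutational analysis and SNP arrays. Cells were plated in 384-well format and allowed 24 h before compound addition as 10 threefold serial dilutions (DMSO stocks). After 96 h, viability was read as cellular ATP by CellTiter-Glo. GI50 was fitted with an R package.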
Background: ATP-based viability assays read luminescence as a measure of living cells.

Test [1] can be described thus: Growth inhibition of human COLO699 cells assessed as ATP level after 96 hrs by CellTiter-Glo assay. Format: functional. As to conditions: COLO 699, 96 h. A digest of the protocol: as §1
A short description of test [2]: Growth inhibition of human H23 cells assessed as ATP level after 96 hrs by CellTiter-Glo assay. Particulars: NCI-H23, 96 h. The test is classed as functional. Summed up:
as §1

A short description of test [3]: Growth inhibition of human HCC2450 cells assessed as ATP level after 96 hrs by CellTiter-Glo assay. The test is classed as functional. A digest of the protocol:
as §1

Test [4] can be described thus: Growth inhibition of human HCC1833 cells assessed as ATP level after 96 hrs by CellTiter-Glo assay. Format: functional. A digest of the protocol:
as §1

The test system of test [5] is Epidermal growth factor receptor (Homo sapiens), P00533 [T790M]. Put plainly: Inhibition of EGFR T790M mutant activation expressed in human drug-resistant H1975 cells. Format: cell-based.
The next test deals with Calu-1. Put plainly: Growth inhibition of human Calu1 cells assessed as ATP level after 96 hrs by CellTiter-Glo assay. Format: functional. As to conditions: Calu-1, 96 h. Summed up:
as §1

Test [6] in a line: Growth inhibition of human H820 cells assessed as ATP level after 96 hrs by CellTiter-Glo assay. The test is classed as functional. Particulars: NCI-H820, 96 h. A digest of the protocol:
as §1

Another test relates to NCI-H1648. In words: Growth inhibition of human NCI-H1648 cells assessed as ATP level after 96 hrs by CellTiter-Glo assay. The test is classed as functional. As to conditions: NCI-H1648, 96 h. A digest of the protocol: as §1

Epidermal growth factor receptor (Homo sapiens), P00533 [T790M], sequence (P00533 whole entry T790M): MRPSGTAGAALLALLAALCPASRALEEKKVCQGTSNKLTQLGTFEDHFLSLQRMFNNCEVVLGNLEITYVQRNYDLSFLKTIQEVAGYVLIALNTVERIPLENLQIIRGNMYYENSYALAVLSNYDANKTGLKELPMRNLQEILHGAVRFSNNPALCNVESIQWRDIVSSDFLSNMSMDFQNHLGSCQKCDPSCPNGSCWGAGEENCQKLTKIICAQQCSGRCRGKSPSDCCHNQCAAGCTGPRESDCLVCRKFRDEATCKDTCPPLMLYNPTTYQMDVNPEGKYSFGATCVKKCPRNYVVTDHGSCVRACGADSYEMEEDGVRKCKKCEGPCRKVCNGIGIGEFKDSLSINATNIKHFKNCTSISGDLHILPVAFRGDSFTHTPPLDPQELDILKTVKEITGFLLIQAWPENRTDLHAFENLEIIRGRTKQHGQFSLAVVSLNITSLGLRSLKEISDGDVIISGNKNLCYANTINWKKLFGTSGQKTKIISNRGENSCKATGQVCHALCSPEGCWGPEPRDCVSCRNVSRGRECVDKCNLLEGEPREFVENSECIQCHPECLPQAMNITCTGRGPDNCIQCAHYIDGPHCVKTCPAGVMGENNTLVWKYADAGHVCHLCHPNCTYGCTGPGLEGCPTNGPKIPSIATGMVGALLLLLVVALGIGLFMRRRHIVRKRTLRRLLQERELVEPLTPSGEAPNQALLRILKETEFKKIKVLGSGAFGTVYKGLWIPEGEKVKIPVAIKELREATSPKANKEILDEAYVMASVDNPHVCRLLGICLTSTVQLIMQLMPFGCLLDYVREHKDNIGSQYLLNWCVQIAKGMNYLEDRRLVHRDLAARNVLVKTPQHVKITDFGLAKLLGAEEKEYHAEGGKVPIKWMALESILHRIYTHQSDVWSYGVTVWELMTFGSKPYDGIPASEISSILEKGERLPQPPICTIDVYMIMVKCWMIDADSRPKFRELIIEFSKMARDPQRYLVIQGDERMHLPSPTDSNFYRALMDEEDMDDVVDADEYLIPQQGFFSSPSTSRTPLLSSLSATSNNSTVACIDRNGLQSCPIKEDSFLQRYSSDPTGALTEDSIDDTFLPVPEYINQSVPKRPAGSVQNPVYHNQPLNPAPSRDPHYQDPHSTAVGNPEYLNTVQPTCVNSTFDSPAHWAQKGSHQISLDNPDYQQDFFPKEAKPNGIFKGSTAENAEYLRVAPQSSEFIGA

`CN(C)C/C=C/C(=O)Nc1ccc2c(C#N)cnc(Nc3cccc(Br)c3)c2c1`: the GI50 (commonly the concentration at which growth is held to half of that of the control) in the test on LCLC-97TM1 is 19.5 µM; in [1], 15.3 µM; in test [2], 29.9 µM; in test [3], 22.9 µM; in test [4] it was 16.8 µM; in the test on Calu-1, 19.7 µM. Besides, the GI50 turned out to be 12.9 µM in [6] and 21.1 µM in the test with NCI-H1648. Also, the inhibition result in test [5] was “Active”.
